Results from different studies.
Each line is one published result; the experiments were not run side by side.
Read-out: cell growth or viability

For N.N.[Cl][Pt][Cl], the inhibition was 88.5% (HepG2; MTT; 20 µM).
The IC50 of O=C1[O][Pt]2([NH][C@@H]3CCCC[C@H]3[NH]2)[O]C1=O is reported as 1.3 µM (PNT2; MTT; 96 h).
For CCC1(OC(=O)C(C)c2ccc3cc(OC)ccc3c2)C(=O)OCc2c1cc1n(c2=O)Cc2cc3cc4c(cc3nc2-1)OCO4 (stereo not shown), the IC50 was 3.5 µM (HepG2; MTT).
The EC50 of N.N.[Cl][Pt][Cl] is reported as 1.8 µM (A-431; SRB).
CCCc1cc(=O)n2nc(NCc3c(F)cc(Cl)cc3F)c(C#N)c2[nH]1 gave an IC50 of > 50 µM (HCC33; ATP luminescence; 72 h).
For N.N.[Cl][Pt][Cl], the IC50 was 64.4 µM (HEK-293T; XTT; 24 h).
For CC[C@@]1(OC(=O)C(C)c2ccc(CC(C)C)cc2)C(=O)OCc2c1cc1n(c2=O)Cc2cc3cc4c(cc3nc2-1)OCO4 (stereo partly shown), the IC50 was > 5 µM (HepG2; MTT).
The IC50 of COc1cc(OC)c(/C=C/S(=O)(=O)Nc2ccc(OC)c(N)c2)c(OC)c1 is reported as 0.004 µM (RF1; trypan blue; 96 h).
CC[C@@]1(OC(=O)[C@@H](N)CCSC)C(=O)OCc2c1cc1n(c2=O)Cc2cc3cc4c(cc3nc2-1)OCO4 gave an IC50 of 0.113 µM (HepG2; MTT).
The IC50 of N.N.[Cl][Pt][Cl] is reported as 40.1 µM (A-431; MTT; 24 h; dark).
The inhibition of CC1=C(O)C(=O)C=C2C1=CC=C1[C@@]2(C)CC[C@@]2(C)[C@@H]3C[C@](C)(C(=O)O)CC[C@]3(C)CC[C@]12C is reported as 77.3% (Huh-7; MTT; 20 µM).
For CC[C@@]1(OC(=O)[C@@H](N)CCCCN)C(=O)OCc2c1cc1n(c2=O)Cc2cc3cc4c(cc3nc2-1)OCO4, the IC50 was 0.035 µM (HepG2; MTT).
CCOC(=O)C1=C(N)N(c2ccc(C(=O)OCC)cc2)C(O)=C(C#N)C12C(=O)Nc1ccccc12 (stereo not shown) gave a viability of 26.3% (HepG2; MTT; 25 µM; 24 h).
